According to paper PMC6993113 (Journal of medicinal chemistry, 2017):
Where “and” joins values, the source holds several entries; their conditions need not be identical. Identical values can stand only once.

What was measured:
[1] = test system: MV4;11 xenograft tumors; conditions: mouse, in vivo
[2] = test system: p21; test: Western blot of p21 in MV4; assay type: cell-based, human; conditions: MV4;11 cells, 24 h
[3] = test system: PARP; test: Western blot of PARP cleavage in MV4; assay type: cell-based, human; conditions: MV4;11 cells, 24 h
[4] = target: all other 371 kinases; test: DiscoverX KINOMEscan kinase screening, remaining panel; assay type: binding, human; conditions: read-out: IC50 against all other 371 kinases
[5] = Pharmacokinetics in rats; assay type: in vivo, Sprague Dawley rats; conditions: for CL: Rat, PO (25 mg/kg)
Outline: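 Sprague Dawley rats got test compound iv at 5 mg/kg or orally at 25 mg/kg in a vehicle of 20% (v/v) PCP and 70% (v/v) PBS. Blood (100 μL) was drawn by catheter at 0, 5, 15 and 30 min and 1, 2, 4, 6, 8 and 24 hr, then spun at 15 000 rpm for 10 min. Plasma was stored at −80 °C and assayed by validated LC–MS/MS. Parameters were derived noncompartmentally.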

[6] = test system: c-Myc; test: Western blot of c-Myc in MV4; assay type: cell-based, human; conditions: MV4;11 cells, 1 h, different concentrations
[7] = Solubility in the dosing vehicle; assay type: physicochemical; conditions: 5% DMSO+10% Cremophor+85% saline
[8] = test system: MDA-MB-231 xenograft tumors
[9] = target: recombinant human BRD4 BD2 (Homo sapiens, UniProt O60885); test: Competitive fluorescence-polarization binding assay, BRD4 BD2; conditions: for Ki: BRD4 BD2 Ki, FP competitive binding
[10] = target: recombinant human BRD4 BD1 (Homo sapiens, UniProt O60885); test: Competitive fluorescence-polarization binding assay, BRD4 BD1; conditions: for Ki: BRD4 BD1 Ki, FP competitive binding, Tables 1, 2, 7 and text
[11] = test system: MOLM-13 acute leukemia cell line; test: Cell growth inhibition; assay type: cell-based; conditions: Homo sapiens, MOLM-13, 96 h, read-out: IC50 MOLM-13 cell growth inhibition
[12] = test system: MV4;11 acute leukemia cell line; test: Cell growth inhibition; assay type: cell-based; conditions: Homo sapiens, MV4-11, 96 h, read-out: IC50 MV4;11 cell growth inhibition
[13] = Aqueous solubility; assay type: physicochemical
[14] = Table 4 second column as headed

Row | IC50 [9] | Ki ([9]; Tables 1, 2, 7 and text) | IC50 [10] | Ki [10] | IC50 [11] | IC50 [12] | SMILES | further results
1 | – | – | – | – | – | – | COc1cc2c(cc1-c1c(C)noc1C)[nH]c1nc(C)nc(-c3ccnc4ccccc34)c12 [Compound 31, 4-(6-Methoxy-2-methyl-4-(quinolin-4-yl)-9H-pyrimido[4,5-b]indol-7-yl)-3,5-dimethylisoxazole] | weight loss or other signs of toxicity [1]: did not cause weight loss or other signs of toxicity; effect on p21 protein level [2]: effective in inducing upregulation of the cell cycle regulator p21; cleavage of PARP (marker of apoptosis) [3]: cleavage of PARP; IC50 [4]: > 50000 nM; CL [5]: 14.7 mL/min/kg; effect on c-Myc protein level [6]: rapid down-regulation of c-Myc at as early as the 1 h time-point and in a dose-dependent manner; solubility in the dosing vehicle [7]: readily soluble; tumor growth inhibition ([8]; MDA-MB-231 xenograft in mice, 40 mg/kg dosing daily, during the treatment period): essentially complete tumor growth inhibition; weight loss or other signs of toxicity ([8]; mouse, in vivo): did not experience weight loss or other signs of toxicity
2 | – | – | – | – | – | – | COc1cc2c(cc1-c1c(C)noc1C)[nH]c1ncnc(-n3nnc4ccccc43)c12 [Compound 28, 4-(4-(1H-Benzo[d][1,2,3]triazol-1-yl)-6-methoxy-9H-pyrimido[4,5-b]indol-7-yl)-3,5-dimethylisoxazole] | binding to BRD4 BD2 at 1 μM ([9]; FP binding, 1 μM): fails to show any appreciable binding; binding to BRD4 BD1 at 1 μM ([10]; FP binding, 1 μM): fails to show any appreciable binding
3 | 5.6 ± 1.9 nM | < 1 nM | 2.3 ± 1.1 nM | < 1 nM | 51 ± 6 nM | 5.1 ± 2.8 nM | COc1cc2c(cc1-c1c(C)noc1C)[nH]c1ncnc(-c3c(C)[nH]c4cc(F)ccc34)c12 [Compound 22, 4-(4-(6-Fluoro-2-methyl-1H-indol-3-yl)-6-methoxy-9H-pyrimido[4,5-b]indol-7-yl)-3,5-dimethyl isoxazole] | Ki [9, 14]: 0.9 ± 0.3 nM
4 | 36.3 ± 6.9 nM | 10.5 ± 1.9 nM | 93.8 ± 15.8 nM | 38.4 ± 10.5 nM | 220 ± 101 nM | 99 ± 43 nM | COc1cc2c(cc1-c1c(C)noc1C)[nH]c1nc(C)nc(-c3c(C)ccc4ncccc34)c12 [Compound 33, 4-(6-Methoxy-2-methyl-4-(6-methylquinolin-5-yl)-9H-pyrimido[4,5-b]indol-7-yl)-3,5-dimethyl-isoxazole] | –
5 | – | – | – | – | – | 20 ± 9 nM | COc1cc2c(cc1-c1c(C)noc1C)[nH]c1ccnc(-c3c(C4CC4)n[nH]c3C)c12 [Compound 6, RX-37, reference compound] | –
6 | 12.2 ± 4.2 nM | 1 nM | 2.2 ± 1 nM | 2.6 nM | 374 ± 52 nM | 76 ± 31 nM | COc1cc2c(cc1-c1c(C)noc1C)[nH]c1ncnc(-c3c[nH]c4cc(F)ccc34)c12 [Compound 20, 4-(4-(6-Fluoro-1H-indol-3-yl)-6-methoxy-9H-pyrimido[4,5-b]indol-7-yl)-3,5-dimethylisoxazole] | Ki [9, 14]: 2.6 ± 0.8 nM
7 | – | – | – | – | – | – | COc1cc2c(cc1-c1c(C)noc1C)[nH]c1ncnc(-c3c(C)[nH]c4ccccc34)c12 [Compound 21, 4-(6-Methoxy-4-(2-methyl-1H-indol-3-yl)-9H-pyrimido[4,5-b]indol-7-yl)-3,5-dimethylisoxazole] | CL [5]: 31.7 mL/min/kg; Cmax ([5]; Sprague Dawley, rat, plasma, po, 25 mg/kg): 1470 ng/mL and ~3 µM; aqueous solubility [13]: poor; solubility in the dosing vehicle [7]: difficult to dissolve

Row | SMILES | IC50 [9] | Ki ([9]; Tables 1, 2, 7 and text) | IC50 [10] | Ki [10] | IC50 [11] | IC50 [12] | further results
8 | COc1cc2c(cc1-c1c(C)noc1C)ncc1[nH]c(=O)n([C@H](C)c3ccccn3)c12 [Compound 5, I-BET151, reference compound] | – | – | – | – | – | 162 ± 112 nM | weight loss or other signs of toxicity [1]: did not cause weight loss or other signs of toxicity
